From ChEMBL document CHEMBL4765373, “Design, synthesis and biological evaluation of rasagiline-clorgyline hybrids as novel dual inhibitors of monoamine oxidase-B and amyloid-β aggregation against Alzheimer's disease” (Eur J Med Chem, 2020)
Active and inactive are the calls of the source. The calls are words filed in the database; no cut-off is given here.

How the values were obtained:
[1] = Clearance in Sprague-Dawley rat at 3 mg/kg, iv by LC-MS/MS analysis; assay type: ADME, organism-based; conditions: in vivo
Procedure, shortened: (§1)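 Male SD rats (n=3, 220 ± 20 g) dosed 3 mg/kg i.v. or 10 mg/kg by oral gavage. Plasma proteins precipitated with two volumes of 0.5% formic acid/acetonitrile; supernatant quantified by LC-MS/MS.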

SH-SY5Y [2] = assay: Neuroprotective activity against 6-OHDA-induced cell death in human SH-SY5Y cells assessed as increase in cell survival at 1.563 to 25 uM incubated for 24 hrs by MTT assay; assay type: functional, cell-based; conditions: dose 1.563-25 µM
Procedure, shortened: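 SH-SY5Y cells co-incubated with 200 µM 6-OHDA and compound at 1.563, 3.125, 6.25, 12.5 or 25 µM for 24 h. Viability read by MTT assay against a 6-OHDA-only group. Means ± SEM of three independent experiments.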

[3] = target: T1, Amine oxidase [flavin-containing] B (Homo sapiens, UniProt P27338); assay: biochemical; assay type: cell-based, BTI
T1 sequence (P27338 whole entry): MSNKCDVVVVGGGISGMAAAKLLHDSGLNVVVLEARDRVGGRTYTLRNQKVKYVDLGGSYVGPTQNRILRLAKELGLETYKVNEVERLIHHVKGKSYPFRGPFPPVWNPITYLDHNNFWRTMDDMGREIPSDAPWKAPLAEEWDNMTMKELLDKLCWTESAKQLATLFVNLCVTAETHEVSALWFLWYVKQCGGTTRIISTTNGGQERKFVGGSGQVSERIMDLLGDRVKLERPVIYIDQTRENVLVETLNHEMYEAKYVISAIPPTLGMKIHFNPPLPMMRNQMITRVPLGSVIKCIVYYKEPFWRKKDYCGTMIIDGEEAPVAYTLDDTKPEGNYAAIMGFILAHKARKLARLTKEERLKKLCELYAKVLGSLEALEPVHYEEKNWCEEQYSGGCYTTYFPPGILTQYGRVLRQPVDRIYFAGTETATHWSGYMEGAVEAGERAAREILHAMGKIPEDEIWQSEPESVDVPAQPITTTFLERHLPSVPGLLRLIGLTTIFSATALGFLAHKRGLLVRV

[4] = AUC (0 to infinity) in Sprague-Dawley rat at 3 mg/kg, iv by LC-MS/MS analysis; assay type: ADME, organism-based; set-up: time infinity, route intravenous, dose 3 mg/kg; conditions: in vivo; procedure, shortened: as §1
[5] = Half life in Sprague-Dawley rat at 3 mg/kg, iv by LC-MS/MS analysis; assay type: ADME, organism-based; conditions: in vivo; procedure, shortened: as §1
SH-SY5Y [6] = assay: Cytotoxicity against human SH-SY5Y cells assessed as reduction in cell viability at 25 uM after 24 hrs by MTT assay; assay type: cell-based
Procedure, shortened: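 SH-SY5Y cells grown in DMEM with FBS, penicillin/streptomycin, 5% CO2, 37 °C. Seeded at 10,000 cells/well and exposed to compound (6.25–100 µM) for 24 h at 37 °C. MTT added for 4 h, formazan dissolved in DMSO, absorbance read at 570 nm (reference 630 nm). Mean ± SD of three independent experiments.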

[7] = Tmax in Sprague-Dawley rat at 10 mg/kg, po administered via gavage by LC-MS/MS analysis; assay type: ADME, organism-based; conditions: in vivo; procedure, shortened: as §1
Homo sapiens [8] = species: Homo sapiens; assay: Inhibition of self-induced amyloid beta (1 to 42) (unknown origin) peptide aggregation at 25 uM measured after 48 hrs by thioflavin-T fluorescence assay relative to control
[9] = AUC (0 to infinity) in Sprague-Dawley rat at 10 mg/kg, po administered via gavage by LC-MS/MS analysis; assay type: ADME, organism-based; set-up: route oral, time infinity, dose 10 mg/kg; conditions: in vivo; procedure, shortened: as §1
Homo sapiens [10] = species: Homo sapiens; assay: Inhibition of self-induced amyloid beta (1 to 42) (unknown origin) peptide aggregation assessed as reduction in number of amyloid beta aggregates by TEM analysis
MAO-A = target: T2, MAO-A (Homo sapiens, UniProt P21397); assay: Inhibition of recombinant human MAOA expressed in baculovirus infected BTI insect cells at 100 uM using p-tyramine as substrate measured after 15 mins by Amplex red reagent based fluorescence assay relative to control; conditions: probe p-tyramine
T2 sequence (P21397 whole entry): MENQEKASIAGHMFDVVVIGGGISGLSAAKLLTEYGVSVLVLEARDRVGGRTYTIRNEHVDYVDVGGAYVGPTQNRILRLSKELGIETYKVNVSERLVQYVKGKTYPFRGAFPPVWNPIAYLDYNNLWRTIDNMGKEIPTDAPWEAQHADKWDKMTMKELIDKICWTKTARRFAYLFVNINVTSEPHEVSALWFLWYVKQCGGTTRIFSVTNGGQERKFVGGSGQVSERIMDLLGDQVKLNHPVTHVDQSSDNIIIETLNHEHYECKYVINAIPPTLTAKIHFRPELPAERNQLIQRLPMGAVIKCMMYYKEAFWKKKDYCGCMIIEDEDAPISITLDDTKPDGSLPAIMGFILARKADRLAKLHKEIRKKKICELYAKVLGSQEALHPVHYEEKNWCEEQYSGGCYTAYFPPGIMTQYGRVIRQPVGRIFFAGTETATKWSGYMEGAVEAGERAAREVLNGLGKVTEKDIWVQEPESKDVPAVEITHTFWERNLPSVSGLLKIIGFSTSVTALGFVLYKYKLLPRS
Procedure, shortened: (§2)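 Recombinant human MAO-A or MAO-B with p-tyramine substrate; H2O2 production detected by Amplex Red. Compounds diluted in DMSO/PBS (final DMSO <0.1%) and incubated with enzyme and substrate 15 min at 37 °C in the dark. Fluorescence read at ex/em 545/590 nm; mean ± SD of three independent experiments.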

[11] = target: T1, Amine oxidase [flavin-containing] B; assay: Competitive inhibition of recombinant human MAOB expressed in baculovirus infected BTI insect cells at 2.5 to 10 nM using varying levels of p-tyramine as substrate by Lineweaver-Burk plot analysis; conditions: dose 2.5-10 nM
Procedure, shortened: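 Recombinant hMAO-B initial rates measured with and without inhibitor at 2.5, 5 and 10 nM. p-Tyramine substrate at 0.05, 0.1, 0.5, 1.0, 1.5 and 3.0 mM. H2O2 production read by Amplex Red fluorescence. Mechanism taken from overlaid Lineweaver–Burk reciprocal plots.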

in vitro = conditions: PAMPA, pH 7.4
[12] = Half life in Sprague-Dawley rat at 10 mg/kg, po administered via gavage by LC-MS/MS analysis; assay type: ADME, organism-based; conditions: in vivo; procedure, shortened: as §1
[13] = Cmax in Sprague-Dawley rat at 3 mg/kg, iv by LC-MS/MS analysis; assay type: ADME, organism-based; set-up: route intravenous, dose 3 mg/kg; conditions: in vivo; procedure, shortened: as §1
[14] = Oral bioavailability in Sprague-Dawley rat at 10 mg/kg administered via gavage by LC-MS/MS analysis; assay type: ADME, organism-based; conditions: in vivo; procedure, shortened: as §1
[15] = Cmax in Sprague-Dawley rat at 10 mg/kg, po administered via gavage by LC-MS/MS analysis; assay type: ADME, organism-based; set-up: route oral, dose 10 mg/kg; conditions: in vivo; procedure, shortened: as §1
Homo sapiens [16] = species: Homo sapiens; assay: Selectivity index, ratio of IC50 for recombinant human MAOA expressed in baculovirus infected BTI insect cells to IC50 for recombinant human MAOB expressed in baculovirus infected BTI insect cells; procedure, shortened: as §2
[17] = target: T1, Amine oxidase [flavin-containing] B; assay: Inhibition of recombinant human MAOB expressed in baculovirus infected BTI insect cells at 100 uM using p-tyramine as substrate measured after 15 mins by Amplex red reagent based fluorescence assay relative to control; conditions: 0.25 h; procedure, shortened: as §2

Structure (SMILES) | IC50 [3] [nM] | inhibition (Homo sapiens [8]) [%] | inhibition at 0.25 h, 100 µM (MAO-A) [%] | Papp at 16 h (in vitro) [×10⁻⁶ cm/s] | Ratio IC50 (Homo sapiens [16]) | further results
C#CCN(C)CCCCCOc1ccc2c(c1)OCCC2=O | 4 | 40.8 | 6.04 | 10.2 | > 2.5 10^4No_unit | CL [1]: 55.5 mL/min/kg; Activity (SH-SY5Y [2]): Active; AUC [4]: 247.74 ng·h/mL; half-life [5]: 1.02 h; Activity (SH-SY5Y [6]): Non-Toxic; Tmax [7]: 0.3 h; AUC(0-inf) [9]: 268 ng·h/mL; inhibition (Homo sapiens [10]): Active; inhibition (INH) [11]: Active; half-life [12]: 1.33 h; Cmax [13]: 639 ng/mL; bioavailability [14]: 36.1%; Cmax [15]: 142 ng/mL
C#CCN(C)CCCCOc1ccc(C(C)=O)cc1OC | 1150 | 21.8 | 21.1 | 12.5 | > 87 | 
C#CCN(C)CCCCOc1ccc(C(C)=O)cc1 | 56.5 | 6.18 | 28.6 | 10.6 | > 1770 | 
C#CCN(C)CCCCCOc1ccc(C=O)c(OC)c1 | 5730 | 0.82 | 27.1 | 14 | > 17 | 
C#CCN(C)CCCCOc1ccc2c(c1)OCCC2=O | 58.9 | 43.9 | 22.8 | 13.7 | > 1700 | 
C#CCN(C)CCCCCCOc1ccc2c(c1)OCCC2=O | 117 | 0.66 | 34.1 | 8.54 | > 855 | 
C#CCN[C@@H]1CCc2ccccc21 [RASAGILINE] |  |  | 47.9 |  |  | Activity (SH-SY5Y [2]): Active
C#CCN(C)CCCCCCCCOc1ccc2c(c1)OCCC2=O | 422 | 0.34 | 28.6 | 8.91 | > 237 | 
C#CCN(C)CCCCCOc1ccc2c(c1)CCCC2=O | 46.3 | 10.3 | 26.1 | 10.6 | > 2160 | 
C#CCN(C)CCCCOc1ccc(C=O)c(OC)c1 |  | 0.86 | 29.4 | 13.1 |  | inhibition at 100 µM [17]: 41.2%
C#CCN(C)CCCCCOc1cccc(OC)c1 | 101 | 22.2 | 32.3 | 10.5 | > 991 | 
CN(C)CCCN1c2ccccc2Sc2ccc(Cl)cc21 [CHLORPROMAZINE] |  |  |  | 7.12 |  | 
C[C@]12CC[C@@H]3c4ccc(O)cc4CC[C@H]3[C@@H]1CC[C@@H]2O [ESTRADIOL] |  |  |  | 12.4 |  | 
C#CCN(C)CCCCCCOc1ccc2c(c1)CCCC2=O | 133 | 18.1 | 25 | 8.58 | > 751 | 
COc1cc(/C=C/C(=O)CC(=O)/C=C/c2ccc(O)c(OC)c2)ccc1O |  | 46.1 |  |  |  | inhibition (Homo sapiens [10]): Active
C#CCN(C)CCCCCCOc1ccc(C(C)=O)cc1 | 20.4 | 12.7 | 37.3 | 8.69 | > 4900 | 
C#CCN(C)CCCCOc1ccc2c(c1)CCCC2=O | 72.5 | 13.4 | 30.9 | 8.7 | > 1380 | 
C#CCN(C)CCCCCCOc1ccc(C=O)c(OC)c1 | 552 | 0.99 | 37.4 | 11.2 | > 181 | 
C#CCN(C)CCCCCOc1ccc2c(c1)CCC2=O | 94.8 | 11.4 | 31 | 10.9 | > 1060 | 
C#CCN(C)CCCCOc1ccc2c(c1)CCC2=O | 366 | 31.3 | 7.93 | 9.61 | > 273 | 
C#CCN(C)CCCCCCOc1ccc2c(c1)CCC2=O | 129 | 0.68 | 4.42 | 12.8 | > 777 | 
C#CCN(C)CCCOc1ccc2c(c1)OCCC2=O | 11400 | 7.77 | 32.1 | 9.21 | > 9 | 
C#CCN(C)CCCCCCOc1ccc2c(c1)OCC2=O | 51.9 | 9.76 | 11.7 | 8.3 | > 1930 | 
C#CCN(C)CCCCCOc1ccc(C(C)=O)cc1OC | 6520 | 5.74 | 39.5 | 12.9 | > 15 | 
